For test [1], the target named is T1, Melanocortin receptor 4 (Homo sapiens, UniProt P32245). The test is described as follows: Agonist activity at human MC4R expressed in HEK293 cells assessed as increase in cAMP production at 10^-7 to 10^-12 M after 15 mins by chemiluminescent assay. It counts as functional, cell-based. An outline of the steps: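 HEK293/hMC4R cells in DMEM with 10% SCS, seeded 3 days ahead. Cells pre-incubated 10 min at 37°C with 1mM IBMX, then 8 ligand concentrations given for 15 min at 37°C. Lysed 25 min at 37°C. cAMP measured by competitive chemiluminescent immunoassay (AP conjugate, anti-cAMP antibody) against a same-run standard curve, basal subtracted. Triplicate wells, 3 experiments.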

Test [2] addresses T1, Melanocortin receptor 4. The test is described as follows: Displacement of Eu-NDP-alpha-MSH from human MC4R expressed in HEK293 cells after 2 hrs by time resolved fluorescence assay. It counts as cell-based.
In test [3] the target is T1, Melanocortin receptor 4. Description: Agonist activity at of human MC4R expressed in HEK293 cells assessed as cAMP level at 10^-7 to 10^-12 M after 15 mins by chemiluminescent assay relative to 10% forskolin response. It is filed as functional, cell-based. The method, boiled down: (§1)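 Same cAMP immunoassay in HEK293/hMC4R cells (1mM IBMX, 15 min ligand at 37°C, basal subtracted). For each ligand, the concentration giving cAMP at 5%, 10% or 25% of the 10 μM forskolin maximum was found. Receptor occupancy there was computed as [RL] = Bmax × [L]/([L] + Kd), with Kd from the Eu-NDP-α-MSH competition binding assays.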

Test [4] concerns the target T1, Melanocortin receptor 4. Description: Agonist activity at of human MC4R expressed in HEK293 cells assessed as cAMP level at 10^-7 to 10^-12 M after 15 mins by chemiluminescent assay relative to 5% forskolin response. It is filed as functional, cell-based. An outline of the steps:
as §1

Molecules are shown by their SMILES. Activity calls are given as the source filed them. The rule behind the calls is not given here.

T1 sequence (P32245 whole entry): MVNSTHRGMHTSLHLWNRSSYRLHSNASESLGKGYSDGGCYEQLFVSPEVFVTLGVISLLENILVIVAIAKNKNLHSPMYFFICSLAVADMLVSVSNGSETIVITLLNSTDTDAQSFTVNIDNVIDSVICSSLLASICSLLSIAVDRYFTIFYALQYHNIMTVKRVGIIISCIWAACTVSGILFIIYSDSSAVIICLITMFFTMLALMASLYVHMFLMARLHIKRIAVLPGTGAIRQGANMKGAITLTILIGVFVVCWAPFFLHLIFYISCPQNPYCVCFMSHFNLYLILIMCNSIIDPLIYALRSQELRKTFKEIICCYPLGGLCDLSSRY

Turning to `C#CCCCC(=O)N[C@@H](Cc1cnc[nH]1)C(=O)N[C@H](Cc1ccccc1)C(=O)N[C@@H](CCCNC(=N)N)C(=O)N[C@@H](Cc1c[nH]c2ccccc12)C(=O)Nc1cn(CC(=O)NCCCC(CCCNC(=O)Cn2cc(NC(=O)[C@H](Cc3c[nH]c4ccccc34)NC(=O)[C@H](CCCNC(=N)N)NC(=O)[C@@H](Cc3ccccc3)NC(=O)[C@H](Cc3cnc[nH]3)NC(=O)CCC#C)nn2)(NC(=O)CNC(C)=O)C(=O)NCCC(N)=O)nn1` (some centres not stated), at Melanocortin receptor 4 [1], the result was Active. The same compound returned a concentration for half-maximal inhibition (IC50) at Melanocortin receptor 4 [2] of 310 nM. For the same compound, the results for the Activity on Melanocortin receptor 4 [3] and on Melanocortin receptor 4 [4] were 45000 pmol and 12000 pmol, respectively.
For `C#CCCCC(=O)N[C@@H](Cc1cnc[nH]1)C(=O)N[C@H](Cc1ccccc1)C(=O)N[C@@H](CCCNC(=N)N)C(=O)N[C@@H](Cc1c[nH]c2ccccc12)C(=O)Nc1cn(CC(=O)NCCCC(CCCNC(=O)Cn2cc(NC(=O)[C@H](Cc3c[nH]c4ccccc34)NC(=O)[C@H](CCCNC(=N)N)NC(=O)[C@@H](Cc3ccccc3)NC(=O)[C@H](Cc3cnc[nH]3)NC(=O)CCC#C)nn2)(NC(=O)CNC(=O)Cn2cc(NC(=O)[C@H](Cc3c[nH]c4ccccc34)NC(=O)[C@H](CCCNC(=N)N)NC(=O)[C@@H](Cc3ccccc3)NC(=O)[C@H](Cc3cnc[nH]3)NC(=O)CCC#C)nn2)C(=O)NCCC(N)=O)nn1` (some centres not stated), the outcome on Melanocortin receptor 4 [1] was Active. In addition, the Activity on Melanocortin receptor 4 [3] was 75000 pmol; at Melanocortin receptor 4 [4] it was 14000 pmol.

These data come from ChEMBL document CHEMBL1833902, “Design, synthesis, and biological studies of efficient multivalent melanotropin ligands: tools toward melanoma diagnosis and treatment” (J Med Chem, 2011).
